Test results reported in article PMC7114882 (ACS Omega, 2020).

Experiments:
Type in all cases: cell-based
[1] = system: Jurkat cells (T-lymphocyte leukemia); experiment: MTT assay of Jurkat cells
In short: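 Jurkat cells (2.0 × 10^5 cells/mL) were exposed to test compound ([…]) in 10% FBS/RPMI 1640 for 24 h at 37 °C under 5% CO2. After adding 0.5% MTT in PBS and incubating 4 h at 37 °C, formazan was dissolved overnight in 10% SDS/0.01 N HCl. Absorbance was read at 570 nm.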

Jurkat cells [2] = experiment: MTT assay of Jurkat cells with 4 in the presence of inhibitors; settings: 4 (25 μM), 1 h; BAPTA/AM 20 μM
In short: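 Jurkat cells (1.0 × 10^5 cells/mL) in 10% FBS RPMI 1640 were preincubated with inhibitor for 30 min at 37 °C under 5% CO2, then given test compound (25 μM) for 1 h. After a further 4 h at 37 °C, 0.5% MTT in PBS was added. Formazan was dissolved overnight in 10% SDS/0.01 N HCl and absorbance read at 570 nm.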

[3] = system: intracellular Ca^2+ in Jurkat cells; experiment: Flow cytometry analysis of Jurkat cells stained with Rhod-2 or Rhod-4; settings: celastrol, Figure S7
Jurkat cells [4] = experiment: Methylene blue staining and TEM of Jurkat cells; settings: 4 25 μM 1 h; celastrol 1 μM 24 h
In short: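 Jurkat cells (3.0 × 10^6) received test compound (25 μM, 1 h, 37 °C) or celastrol (1 μM, 24 h). Cells were pelleted, washed in ice-cold PBS/0.1% NaN3/0.5% FBS and prefixed in 2.5% glutaraldehyde (4 °C, 40 min). Postfixing used 1% OsO4 (4 °C, 30 min), then agarose embedding and ethanol dehydration. Cells were resin-embedded (60 °C, 3 days) and cut into 150 nm sections for methylene blue light microscopy and TEM.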

[5] = system: mitochondrial membrane potential (ΔΨm) of Jurkat cells; experiment: Measurement of mitochondrial membrane potential; settings: 4 25 μM; CCCP 40 μM; DilC1(5) 500 nM
In short: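 Jurkat cells (2.0 × 10^5) in 10% FBS RPMI 1640 were preincubated with or without CCCP (40 μM) for 30 min at 37 °C under 5% CO2, then exposed to test compound (25 μM) for 1 h. ΔΨm was probed with DilC1(5) (500 nM). Confocal imaging recorded bright field, DilC1(5) emission and compound emission.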

CN1CCN(CCCN2c3ccccc3Sc3ccc(C(F)(F)F)cc32)CC1 [TFP, trifluoperazine]
EC50 ([1]; Homo sapiens, Jurkat, read-out: EC50, cell death of Jurkat cells): ~50 µM
Cooperative effects with 4 on cell death of Jurkat cells ([1]; TFP with 4 (25 μM), data not shown): negligible

Oc1c2ccccc2c2c3c(cccc13)N=N2 [SP600125]
Inhibition of cell death induced by 4 (MTT, microscopy) (Jurkat cells [2]): negligible inhibition

N#CC(=C(/N)Sc1ccccc1N)/C(C#N)=C(/N)Sc1ccccc1N [U0126]
Inhibition of cell death induced by 4 (MTT, microscopy) (Jurkat cells [2]): negligible inhibition

O=C(Nc1ccc2[nH]nc(-c3ccncc3)c2c1)[C@@H]1CCN(CC(=O)N2CCN(c3ccc(-c4ncccn4)cc3)CC2)C1 [SCH772984]
Inhibition of cell death induced by 4 (MTT, microscopy) (Jurkat cells [2]): negligible inhibition

CC1=C(O)C(=O)C=C2C1=CC=C1[C@@]2(C)CC[C@@]2(C)[C@@H]3C[C@](C)(C(=O)O)CC[C@]3(C)CC[C@]12C [celastrol]
Change in mitochondrial Ca2+ concentration (Rhod-2) [3]: small change
Cytoplasmic vacuolization, TEM (Jurkat cells [4]): vacuolization
Cytoplasmic vacuolization, methylene blue staining (Jurkat cells [4]): same intracellular morphological changes

N#CC(C#N)=NNc1cccc(Cl)c1 [CCCP, Carbonyl cyanide 3-chlorophenylhydrazone]
Mitochondrial membrane potential (ΔΨm), emission of DilC1(5) [5]: decrease in ΔΨm was also observed

CC(=O)OCOC(=O)CN(CC(=O)OCOC(C)=O)c1ccccc1OCCOc1ccccc1N(CC(=O)OCOC(C)=O)CC(=O)OCOC(C)=O [BAPTA/AM, tetrakis(acetoxymethyl)-1,2-bis(2-aminophenoxy)ethane-N,N,N′,N′-tetraacetate]
Inhibition of cell death induced by 4 (MTT, microscopy) (Jurkat cells [2]): negligibly inhibits
